# AHR activator: human AHR activation; P35869; AHR-responsive luciferase reporter cells, luminescence; activation, % at 5 µM; 2.5% of 320,000 active; AID 2796; in the data active = activation above about 47%;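 note: 0% = vehicle wells and 100% = reference agonist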
# Target sequence (P35869 whole entry, looked up): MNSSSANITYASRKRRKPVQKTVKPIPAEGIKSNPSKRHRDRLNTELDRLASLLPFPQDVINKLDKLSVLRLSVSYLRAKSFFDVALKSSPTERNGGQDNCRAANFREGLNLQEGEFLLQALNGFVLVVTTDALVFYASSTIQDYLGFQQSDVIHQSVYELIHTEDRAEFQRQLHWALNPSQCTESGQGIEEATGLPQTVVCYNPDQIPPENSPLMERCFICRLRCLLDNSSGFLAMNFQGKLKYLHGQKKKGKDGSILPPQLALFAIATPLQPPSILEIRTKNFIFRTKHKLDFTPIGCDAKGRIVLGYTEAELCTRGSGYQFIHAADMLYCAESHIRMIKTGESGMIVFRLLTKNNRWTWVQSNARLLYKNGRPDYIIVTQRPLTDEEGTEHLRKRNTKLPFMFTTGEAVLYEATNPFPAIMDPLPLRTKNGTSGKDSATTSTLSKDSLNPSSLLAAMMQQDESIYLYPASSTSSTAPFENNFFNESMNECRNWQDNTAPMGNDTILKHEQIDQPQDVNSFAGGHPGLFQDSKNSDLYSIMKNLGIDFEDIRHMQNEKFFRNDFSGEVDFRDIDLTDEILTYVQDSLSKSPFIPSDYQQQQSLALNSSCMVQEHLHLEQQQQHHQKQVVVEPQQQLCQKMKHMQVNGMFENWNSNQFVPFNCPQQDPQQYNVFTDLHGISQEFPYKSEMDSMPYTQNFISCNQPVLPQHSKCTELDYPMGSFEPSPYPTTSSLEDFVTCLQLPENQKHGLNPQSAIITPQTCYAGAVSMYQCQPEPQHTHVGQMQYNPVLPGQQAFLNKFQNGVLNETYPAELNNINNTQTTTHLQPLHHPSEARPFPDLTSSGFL
# A3A deaminase: inhibitors of human APOBEC3A DNA deaminase; P31941; recombinant A3A, FAM/TAMRA ssDNA deamination fluorescence; inhibition, % at 20 µM; 0.41% of 330,000 active; AID 493011;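 active = at least 40% inhibition at 20 µM here, with at most 30% in a related deaminase screen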;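 note: plate controls were A3A with DMSO for no effect and wells lacking A3A enzyme for full effect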
# Arr AP2 block: human beta-arrestin and AP2 interaction inhibition; inhibition, % at 10 µM; AID 504490; FITC-arrestin peptide / GST-AP2 beads, flow cytometry; AP2 beta2 appendage carries R879A mutation; 0.31% of 340,000 active;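 active = inhibition above a set limit, near 3 SD of compounds lacking own fluorescence, cut at about 54% in these data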;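 note: plate controls were DMSO wells for no effect and 5 µM unlabelled arrestin peptide for full effect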
#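 Assay system: GST-AP2 R879A bound to glutathione beads, E. coli-expressed; Medium: PBS with 0.05% Tween 20 and 0.1% BSA; Also added: fluorescein-tagged arrestin peptide at 50 nM final; Timing: 12 min plus 1 h, RT; Measured by: flow cytometry, FL1 (488/535 nm); Evaluation: percent drop in bead-associated FITC signal.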
# UCH37 DUB inh: human UCH37 deubiquitinating enzyme inhibition | Q9Y5K5 | purified proteasome/UCH37, Ub-AMC cleavage fluorescence | inhibition, % (no concentration beside the values) | 0.33% of 330,000 active;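 active = mean inhibition over replicate wells above about 20%, limit read from the data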;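 note: 0% = compound-free wells with enzyme and 100% = wells lacking proteasome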
#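 Material: Human UCH37 enzyme supplied as purified proteasome complex | Schedule: 30 min compound-proteasome preincubation then 25 min substrate reaction, room temperature | Detection: AMC fluorescence from Ub-AMC cleavage, excitation 355 nm, emission 460 nm | Benchmarks: Wells without proteasome as full block, compound-free enzyme plus substrate as uninhibited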
# A3G deaminase: inhibitors of human APOBEC3G DNA deaminase; Q9HC16; recombinant A3G, ssDNA deamination FAM/TAMRA fluorescence; inhibition, % at 20 µM; 0.28% of 330,000 active; AID 493012;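 active = inhibition of at least 40% at 20 µM, with no more than 30% in the related APOBEC3A deaminase screen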;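 note: plate controls were DMSO wells with A3G for no effect and wells lacking A3G enzyme for full effect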
# PolyA inh: yeast polyadenylation inhibition | S. cerevisiae SKY197-pL101 polyadenylation reporter, beta-gal luminescence; efflux-impaired pdr1/pdr3 knockout yeast; score 100 = 6 SD above DMSO | activity score, % at 12 µM | 0.02% of 300,000 active | AID 1875;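 active = lowest replicate activity score at least 50, where 100 means six control SD above control mean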;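 note: yeast exposed to compound for 9 h at 30 °C; higher score means more reporter readthrough which indicates perturbed polyadenylation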
# Numbers without * were called inactive; · = no result given. Hits are enriched below; roughly 3.4% of the tested compounds scored in any of these assays.
SMILES,AHR activator,A3A deaminase,Arr AP2 block,UCH37 DUB inh,A3G deaminase,PolyA inh
CCc1n[nH]c2c1C(=NO)CCC2,·,·,·,-0.9,·,·
COc1ccc(NC(=O)c2cc3ccccc3cc2OC)cc1OC,4.6,0.4,22.4,3.1,-4.2,-17.7
N#Cc1c(C(F)(F)F)cc(-c2ccccc2)nc1SCCN1CCOCC1,55.4*,-4.9,-1.4,0.6,-7.1,-7.3
CCOc1ccccc1C(=O)Nc1ccc2c(c1)C(=O)NC2=O,47.3*,-3.0,-9.9,-46.0,-2.3,33.6
O=[N+]([O-])c1ccc2nc(SCc3cn4cccnc4n3)[nH]c2c1,51.4*,-5.6,11.5,7.5,-11.2,7.0
Cc1cc(NC(=O)c2nn(C)c(C)c2Br)no1,62.7*,-0.1,-13.5,1.5,-4.3,-9.5
COc1ccc(O[C@H]2C=C[C@@H](c3ccccc3)O[C@@H]2COC(=O)CCC(C)=NO[C@H](C)c2cn([C@@H]3COC[C@H]3O)nn2)cc1,·,·,·,1.2,·,·
CCN1CCN(CC(=O)NN=Cc2cc(Br)cs2)CC1,·,·,·,3.7,·,·
CCOC(=O)CCC(C)=NN=C1SC(CC(=O)O)C(=O)N1c1ccccc1 (stereo not drawn),·,·,·,2.4,·,·
COC(=O)CSCc1nc2ccccc2[nH]c1=O,63.9*,-6.2,0.7,-7.4,-11.3,8.8
O=C(NN=Cc1coc2ccccc2c1=O)c1ccc(Cl)cc1,·,·,·,-6.2,·,·
CCOC(=O)C1CCCN(CC(=O)Nc2c(C(=O)OC)[nH]c3ccc(Br)cc23)C1 (stereo not drawn),8.3,-1.6,-3.9,0.0,-4.3,-9.6
COc1ccc(CCNc2nc3ccccc3n3nnnc23)cc1OC,53.6*,-2.8,-8.4,-19.3,-9.2,-7.2
Cc1ccc(C(=O)/C=C/c2ccc(-c3ccc(C)cc3)o2)cc1,3.7,5.1,28.6,0.7,-3.0,-3.2
O=C(NCc1ccccn1)C(=NO)c1ccccc1,·,·,·,6.0,·,·
CSc1cccc(NC(=S)NC(=O)CCc2ccccc2)c1,54.1*,-6.7,-1.8,2.9,-1.8,-8.4
CCN1/C(=C/C(C)=O)Sc2ccc(OC)cc21,-0.9,-3.1,2.3,14.4,-3.1,-2.1
CC(C)NS(=O)(=O)c1ccc(OCC(=O)NCCC2=CCCCC2)cc1,-1.6,-0.8,-4.9,17.8,-6.2,-2.6
COc1ccc(NC(=O)c2sc(SCc3ccccc3)nc2N)cc1,47.9*,2.0,-8.4,1.1,2.5,-15.2
COc1cc(Br)cc(/C=N/NC(=O)Cc2ccc(C(F)(F)F)cc2[N+](=O)[O-])c1O,50.5*,-2.7,5.3,·,-4.4,3.1
O=C1CSC(=Nc2ccccc2[N+](=O)[O-])N1,1.9,-3.2,4.4,29.4*,-7.9,-2.2
N=c1sccn1CC(=O)Nc1cccc2ccccc12,6.7,-0.7,-24.2,20.3*,12.0,14.4
O=C(Cc1ccccc1)NN=Cc1cccs1,·,·,·,-1.1,·,·
CSc1ccc(-c2sc(Nc3ccccc3)n[n+]2-c2ccccc2)cc1,65.0*,-0.4,13.7,2.6,17.8,-7.3
COc1ccc(/C=C/C(=O)OCC(=O)Nc2cc3oc4ccccc4c3cc2OC)cc1,4.0,0.1,·,-23.7,-7.7,15.8
SMILES,AHR activator,A3A deaminase,Arr AP2 block,UCH37 DUB inh,A3G deaminase,PolyA inh
O=C(CSc1nc2ccccc2s1)NNC(=S)Nc1ccc(Cl)cc1,70.6*,-1.8,-7.3,0.2,-5.0,-1.7
O=C(CSc1nnc(-c2ccc(Cl)cc2)n1-c1ccccc1)NN=Cc1ccccc1C(=O)O,·,·,·,0.5,·,·
COc1ccc(-c2cc(N)n(CCC#N)n2)c(OC)c1,17.8,0.8,-8.3,0.9,-2.7,-2.6
C=CCn1c(=N)n(CC(=O)c2ccc(Br)s2)c2ccccc21,79.6*,1.7,-3.5,3.7,1.6,-1.0
COc1ccc(OCc2nc(N)nc(Nc3cccc(C)c3C)n2)cc1,41.5,-1.7,-3.9,0.2,-5.2,·
COc1ccc(Nc2ncnc3c2oc2ccccc23)cc1,7.8,-0.2,3.7,-147.5,-3.9,-15.2
Cn1c(=N)n(CC(=O)c2ccc(Br)cc2)c2ccccc21,55.0*,-2.9,33.0,7.6,-12.2,-8.1
CCn1c2ccccc2c2nnc(SCc3ccccc3)nc21,62.7*,0.8,6.8,1.9,2.9,12.8
CCCCn1c2ccccc2c2nnc(SCC(=O)NC3=NN=C(c4ccccc4)CS3)nc21,60.9*,-3.3,·,·,-6.8,-8.0
COc1ccccc1NC(=O)CC1Nc2ccccc2NC1=O (stereo not drawn),56.3*,0.1,2.6,-0.1,-4.6,6.4
O=C(NN=C/C=C/c1ccccc1)c1ccccc1Br,·,·,·,8.5,·,·
CNC(=O)CON=Cc1ccc(N(C)C)cc1,·,·,·,-3.6,·,·
C[C@H](NC(=O)c1[nH]cnc1C(=O)N[C@H](C)c1ccccc1)c1ccccc1,1.6,-1.7,-1.8,3.1,-9.0,·
Nc1nonc1C(=Nc1ccc(Br)cc1)NO,65.6*,-2.2,12.1,4.8,-7.7,15.1
CC(=O)Oc1cc2c(C(=O)NCc3ccncc3)c(C)oc2c2ccccc12,51.8*,-7.0,0.7,5.5,-8.4,-11.5
CCn1c2ccccc2c2cc(NC(=O)COC(=O)c3ccc(O)cc3)ccc21,39.6,1.9,-2.8,-10.8,-7.1,4.2
O=C(NN=Cc1cccs1)c1ccc2ncccc2c1,·,·,·,-2.2,·,·
COc1ccccc1-c1nc(C#N)c(NCCCn2ccnc2)o1,70.3*,-2.7,39.9,-293.3,-6.8,7.5
COc1ccc(Nc2nc(C)cc(C)c2C#N)c(OC)c1,34.0,-7.8,-9.3,-84.5,-8.7,4.8
Cc1cc(C)nc(NC(=O)c2cnc3sccn3c2=O)n1,70.4*,1.9,-18.1,-9.0,0.5,12.3
CNc1nc(Nc2ccc(Br)cc2)nc(N)c1[N+](=O)[O-],70.2*,5.4,5.8,·,0.1,-25.9
O=C(N/N=C/C=C/c1ccccc1[N+](=O)[O-])c1cccnc1,71.9*,-0.4,13.6,·,-3.1,-4.6
O=C(NNC1=NCCCCC1)c1cccc([N+](=O)[O-])c1,2.5,3.0,40.2,-1.4,-1.7,-2.7
COc1ccccc1NCC(=O)NN=C/C=C/c1ccccc1,·,·,·,2.2,·,·
COc1ccc(-c2nn(-c3ccccc3)cc2/C=N/Nc2ccc3ccccc3n2)cc1OC,48.9*,-0.5,2.2,·,-8.6,-9.2
SMILES,AHR activator,A3A deaminase,Arr AP2 block,UCH37 DUB inh,A3G deaminase,PolyA inh
O=C(NN1C(=O)c2cc(Br)ccc2NC1c1ccccc1Cl)c1ccncc1 (stereo not drawn),48.5*,2.8,9.7,·,-0.9,5.5
NC(=O)NC(=O)COC(=O)c1ccc(Cl)c(S(=O)(=O)N(Cc2ccccc2)c2ccc(Cl)cc2)c1,-0.4,-1.6,2.8,2.4,-3.7,-3.3
CC(C)SCC(=O)Nc1ncc2c(n1)-c1ccccc1CC2,4.9,12.0,3.9,-28.0,13.7,28.6
Cc1ccc(C2=NS(=O)(=O)N(C)C(C(=O)Nc3ccc4c(c3)OCO4)=C2)cc1,52.8*,-2.1,-1.3,3.7,-7.4,-11.0
O=C(O)c1cccc(NC(=S)NN=Cc2ccccc2OCc2cccc(Br)c2)c1,·,·,·,4.4,·,·
Cc1nn(-c2ccccc2)c2c1C(c1cccs1)C(C#N)=C(N)O2 (stereo not drawn),55.5*,-0.9,10.0,·,-4.5,16.5
COc1ccccc1C(=O)Nc1ccc2c(c1)C(=O)NC2=O,57.6*,-4.7,0.0,-121.9,-9.6,-4.3

# Screening results deposited in PubChem BioAssay by several laboratories.
